We go through 98 compounds from ChEMBL document CHEMBL4513216, “Probing the Open Global Health Chemical Diversity Library for Multistage-Active Starting Points for Next-Generation Antimalarials” (ACS Infect Dis, 2020).

This series is described as follows: Toxicity liver stage against HepG2, at 10uM. In kind it is cell-based. The arrangement: test concentration 10 uM, cell line HepG2-A16-CD81EGFP. To be noted: human, HepG2-A16-CD81EGFP cells; read-out: INHIBITION
The method in brief: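 Uninfected HepG2-A16-CD81EGFP cells, 3 × 10^3 per well, 1536-well, plated on prespotted compound at 10 μM final, parasite-free screening media added to match infected plates; puromycin 10 μM positive, DMSO 0.5% negative; run in parallel with 48 h PbLuc assay at 37 °C, 5% CO2; viability by CellTiter-Glo luminescence, normalized to controls.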

In the case of `O[C@@H]1C[C@@H](c2nc(-c3ccc(OC(F)(F)F)cc3)no2)N(CC2CC2)C1`, the cytotoxicity at 10 µM came out at 1.32%.
For `CNc1ncccc1CN1CCC1c1cc(N)nc(C)n1` (stereo not drawn), the cytotoxicity at 10 µM was 15.9%.
Then `COc1ccccc1CNc1c(O)c(=O)c1=O`, with 4.65%; and `Cc1cc(C)nc(C2(C)CCCN2CCO)n1` (stereo not drawn), with -3.89%.
Take `O=C(COc1ccccc1F)NCCC(O)c1ccco1` (stereo not drawn): the cytotoxicity at 10 µM was -4.18%.
As to `CN(C(=O)Cc1coc(-c2ccccc2)n1)C1(C#N)CCC1`, the cytotoxicity at 10 µM is 6.41%.
Turning to `Cc1nc(CC(=O)N2CCCCC2Cn2cccn2)cs1` (stereo not drawn), the cytotoxicity at 10 µM was -1.55%.
As to `CC(C)c1nnc(NC(=O)NCc2ccnc(N(C)C)c2)s1`, the cytotoxicity at 10 µM stood at 7.29%.
With `COc1ccc(CNCc2nnc3n2CC(C(F)(F)F)CC3)cc1` (stereo not drawn), the cytotoxicity at 10 µM turned out to be 3.27%.
Then `COc1ccc(CC(=O)N2CCCC(n3cc(C)cn3)C2)c(OC)c1` (stereo not drawn), with -8.66%; and `CC(C)Oc1ccc(C(=O)NCc2ccnc(N3CCCC3)c2)cn1`, with 47.3%.
As to `O=C([C@H]1C[C@H]2OCC[C@H]2N(CCc2ccccc2)C1)N1CCCCO1`, the cytotoxicity at 10 µM amounted to 0.307%.
Regarding `CC(Cn1cccn1)NC(=O)N1CCN(Cc2cccs2)CC1` (stereo not drawn), the cytotoxicity at 10 µM stood at 2.31%.
With `COCCN1CCCCC12CC(=O)N(c1cccc(C#N)c1)C2` (stereo not drawn), the cytotoxicity at 10 µM is -102%.
For `Cc1csc(CNc2cnn(CC(C)C)c2)n1`, the cytotoxicity at 10 µM is -6.63%.
With `COCCOC1CCN(C(C(=O)O)c2c(Cl)cccc2OC)CC1` (stereo not drawn), the cytotoxicity at 10 µM was 6.15%.
As for `CC(=O)N(C/C=C/c1ccccc1)CCO`, the figure is 4.64%; as for `CN1CCN([C@@H]2CN(C(=O)CCOc3ccccc3)C[C@H]2O)CC1`, 1.17%; as for `CO[C@@H]1CCN(c2ncc(F)cn2)[C@H]1Cc1cnn(C)c1`, -2.63%.
In the case of `Cc1ocnc1C(=O)N1CCN(C(=O)CC(C)C)[C@@H]2CS(=O)(=O)C[C@@H]21`, the cytotoxicity at 10 µM came out at 12.2%.
For the compound `NC(=O)c1cccc(OCC(=O)N2CCCC(n3cccn3)C2)c1` (stereo not drawn), the cytotoxicity at 10 µM was -13.5%.
Then `Cn1cc(CN2CCC3(CC2)NC(=O)CC3c2ccncc2)cn1` (stereo not drawn), with -2.1%; and `CC(CNS(N)(=O)=O)c1ccc(F)c(F)c1` (stereo not drawn), with -12.1%.
Consider `COc1ccc(C)cc1S(=O)(=O)NCC(c1cccn1C)N(C)C` (stereo not drawn), for which the cytotoxicity at 10 µM is -11.9%.
Regarding `N#Cc1c(N2CCCCC2)nsc1-c1cccnc1`, the cytotoxicity at 10 µM was 18.8%.
As to `CCS(=O)(=O)NCCCNC1CSCCc2ccccc21` (stereo not drawn), the cytotoxicity at 10 µM is -3.66%.
For the compound `O=C(CN1CCc2c(ncn2C2CC2)C1)NC1CC1`, the cytotoxicity at 10 µM was found to be 1.01%.
For the compound `c1cnnc(N2CCCC(NCc3nc(-c4ccco4)no3)C2)c1` (stereo not drawn), the cytotoxicity at 10 µM was -20%.
Consider `Cc1csc2cc(C(=O)NC3CCCC3)cnc12`, for which the cytotoxicity at 10 µM was determined as 3.13%.
Take `O=C(c1ccc(OCC2CC2)nc1)N1CCCC(n2cccn2)C1` (stereo not drawn): the cytotoxicity at 10 µM is -12.4%.
For the compound `CN1CCCN(C(=O)c2csc(-c3ccc(C(F)(F)F)cc3)n2)CC1`, the cytotoxicity at 10 µM is -5.81%.
As for `O=C(COc1ccc(Cl)cc1Cl)N1CCCSCC1CN1CCOCC1` (stereo not drawn), the cytotoxicity at 10 µM was 4.09%.
With `CN(Cc1ccco1)Cc1cncc2c1CCN(Cc1ccoc1)C2`, the cytotoxicity at 10 µM is -108%.
Regarding `Cc1noc(CNc2ccc(OC(F)F)cc2OC(F)F)n1`, the cytotoxicity at 10 µM came out at 1.85%.
On to `CCCN1CCCCCC1Cc1c(C(=O)NC)sc2ccccc12` (stereo not drawn), for which the cytotoxicity at 10 µM turned out to be 8.53%.
Consider `Cc1cnc(CCNC(=O)NCCc2ccc(O)cc2)s1`, for which the cytotoxicity at 10 µM was -0.276%.
`CCC(C)(O)CNC(=O)Nc1ccc(C)cc1Br` (stereo not drawn): the cytotoxicity at 10 µM was -9.95%.
As for `CCc1cccc(C)c1NC(=O)c1ccccc1N(C)S(C)(=O)=O`, the figure is 17.8%; as for `CC(Cn1cncn1)NC(=O)c1cn(Cc2ccccc2F)nn1` (stereo not drawn), -1.62%; as for `OC1(CN2CCC(Cc3ncccn3)CC2)CCOCC1`, 16.6%.
As for `COc1c(CNCCNC(=O)c2ccc(C)c(F)c2)c(C)nn1C`, the figure is -3.33%.
As for `O=C(C(CNCc1cccs1)c1ccccc1)N1CCOCC1` (stereo not drawn), the cytotoxicity at 10 µM was 0.142%.
`CCc1c(NCc2ccncc2)cnn1CC(C)C`: the cytotoxicity at 10 µM was 7.81%.
As for `Cc1nc(N(C)C)nc(C)c1NS(=O)(=O)c1ccc(OC(F)(F)F)cc1`, the cytotoxicity at 10 µM came out at 7.23%.
As to `CCC(C)(NCC(=O)NC(C)C)c1nc(C)cs1` (stereo not drawn), the cytotoxicity at 10 µM is -2.06%.
Then `Cc1nonc1C1CCCN1C(=O)CCc1cc2n(n1)CCCNC2` (stereo not drawn), with -5.65%; and `CSCCCNC(=O)C1CCC(=O)N(C2CCCC2)C1` (stereo not drawn), with -11.1%.
As for `c1cc(CNCC2CNc3ccnn3C2)cc(N2CCCCC2)n1` (stereo not drawn), the figure is 6.91%.
As to `CN1CCCN(CCCNC2CCc3cc4c(cc32)OCCO4)CC1` (stereo not drawn), the cytotoxicity at 10 µM is -3.68%.
As to `Cc1nc2c(c(C)c1CC(=O)NCc1cccs1)c(=O)[nH]n2C`, the cytotoxicity at 10 µM was -34.2%.
In the case of `Cc1nc(N2C[C@H]3CNC[C@H]3C2)c2sccc2n1`, the cytotoxicity at 10 µM is 9.26%.
As for `CCc1csc(C2CCCN(C(=O)c3cc(Cl)c[nH]3)C2)n1` (stereo not drawn), the figure is -9.83%; as for `Cc1noc(CCNC(=O)c2ccc(N(C)C)c(F)c2)n1`, 6.05%; as for `Cc1ccc(CN2CCC3(C2)C(=O)N(CC(C)C)c2ccccc23)s1` (stereo not drawn), -0.324%.
Turning to `O=C(NCC(O)c1cccs1)c1ccco1` (stereo not drawn), the cytotoxicity at 10 µM was -14.7%.
Turning to `Cc1nn(C)cc1CN1CCN(CC2(c3ccccc3)CC2)CC1`, the cytotoxicity at 10 µM worked out at 1.25%.
For the compound `CCNC(=O)c1ccc(N2CCCC(c3nccn3C(C)C)C2)nc1` (stereo not drawn), the cytotoxicity at 10 µM was -8.39%.
Take `c1ncc2c(n1)CN(Cc1nc(-c3ccoc3)no1)CC2`: the cytotoxicity at 10 µM is -10.2%.
For `Cc1nc(NCCc2ccc(Cl)cc2)cc(C(=O)N2CCCCC2)n1`, the cytotoxicity at 10 µM was -23%.
For the compound `O=C(N1CCOCC1)[C@@]12CCO[C@@H]1CCN(CC1CCC1)C2`, the cytotoxicity at 10 µM is 11.1%.
As to `O=c1c2cnc(N3CCCCC3)nc2ccn1-c1ccccc1F`, the cytotoxicity at 10 µM worked out at 2.77%.
As to `Cc1cc(C(F)(F)F)nn1CC(C)C(=O)NC(C)C` (stereo not drawn), the cytotoxicity at 10 µM came out at 10%.
Consider `COCC1CCN(S(=O)(=O)N2C[C@@H](C)[C@](O)(C3CC3)C2)CC1`, for which the cytotoxicity at 10 µM was found to be 0.23%.
In the case of `O=C(Cc1ccco1)N1C[C@@H]2COC[C@]2(COCC2CCOCC2)C1`, the cytotoxicity at 10 µM was -102%.
Then `O=C(Cc1ccon1)N1CCN(c2ccc(F)cc2Cl)CC1`, with 1.02%; and `CCc1ncc2c(n1)CN(Cc1nc(C)c(C)o1)CC2`, with 2.92%; and `O=C(Nc1ccc(OCc2cccc(F)c2)c(F)c1)C1COCCO1` (stereo not drawn), with 74.4%.
As for `COc1ccc(NC(=O)c2cnc(N(C)C3CCCCC3)nc2N)cc1`, the figure is -3.64%; as for `CCN1CCO[C@@H]2CN(C(=O)c3cocn3)C[C@@H]2C1`, 0.933%; as for `Cc1noc(C)c1CN1C[C@@H](C(=O)O)[C@H](c2ccccc2)C1`, -9.04%.
Turning to `CN(C)Cc1cnc2n1CCN(C(=O)NCc1ccccc1)CC2`, the cytotoxicity at 10 µM was -6.41%.
Then `Cc1cc(N(Cc2ccccc2F)C2CC2)n2nc(C(F)(F)F)nc2n1`, with 0.43%; and `CCc1nc(N)sc1C(=O)N1CCCC(COc2cccc(C)c2)C1` (stereo not drawn), with -140%.
Consider `Cc1nc(CNC(=O)N(CCCO)C2CCc3ccccc32)oc1C` (stereo not drawn), for which the cytotoxicity at 10 µM was -13.5%.
Then `O=C(NCCCn1nc2ccccn2c1=O)NCC(C1CC1)C1CC1`, with 6.01%.
Turning to `COCCCNc1c(C#N)c2c(c3nncn13)CN(C)CC2`, the cytotoxicity at 10 µM stood at 5.86%.
As for `Cc1noc(C)c1S(=O)(=O)N1CCC(Oc2cccnn2)CC1`, the figure is 0.0701%; as for `O=C(N1CCCO1)[C@]12COC[C@H]1CN(Cc1nccs1)C2`, 9.31%.
On to `Cc1nc(-c2ccccc2)sc1CSC(C)C(N)=O` (stereo not drawn), for which the cytotoxicity at 10 µM is -6.55%.
As for `NC(=O)C1CN(Cc2c(O)ccc3oc4c(c23)CCCC4)CCO1` (stereo not drawn), the cytotoxicity at 10 µM amounted to 4.48%.
Regarding `CSCC(=O)N[C@H]1CC[C@H](Nc2nccc(-c3cccnc3)n2)C1`, the cytotoxicity at 10 µM turned out to be 9.87%.
With `Cc1ccc(F)c(S(=O)(=O)NCc2cccc(C(=O)N3CCCC3)c2)c1`, the cytotoxicity at 10 µM was -11.1%.
On to `Cn1cc(-c2nc(CN3CCc4c(ncn4C4CC4)C3)cs2)cn1`, for which the cytotoxicity at 10 µM was -17.6%.
In the case of `c1ccc(CN2CCC(NCCSc3ncn[nH]3)C2)cc1` (stereo not drawn), the cytotoxicity at 10 µM is -2.76%.
In the case of `COc1c(CNC2CCc3c(Cl)cccc32)c(C)nn1C` (stereo not drawn), the cytotoxicity at 10 µM worked out at 13.3%.
In the case of `OC(CN1CCCCCCC1)c1ccc(OC(F)(F)F)cc1` (stereo not drawn), the cytotoxicity at 10 µM is -11.2%.
As to `Cc1csc(Nc2nccnc2C2CCCN2CC(N)=O)n1` (stereo not drawn), the cytotoxicity at 10 µM was -20.8%.
As for `COc1ccccc1C(=O)N1CCN(CCc2scnc2C)CC1`, the figure is 1.79%.
For `O=C(c1ccco1)N1CCC2(CC1)CCN(c1ncccn1)CC2`, the cytotoxicity at 10 µM came to 4.59%.
As to `c1ccc(CN2CCC3(CC2)CCN(Cc2cccs2)C3)nc1`, the cytotoxicity at 10 µM is 4.17%.
Regarding `CCCC(=O)Nc1cc(C(=O)NC(C)Cc2ccncc2)ccc1C` (stereo not drawn), the cytotoxicity at 10 µM amounted to 2.52%.
Then `COc1ccc(C2CC(=O)c3c(O)cc(O)cc3O2)cc1O` (stereo not drawn), with -2.66%.
In the case of `Cn1ncc(C(=O)N2CCOCC2)c1Cl`, the cytotoxicity at 10 µM was determined as 8.93%.
Take `COCCN1CCN(C(=O)NC2CC2)Cc2ccc(C)nc21`: the cytotoxicity at 10 µM was 3.51%.
Then `N#Cc1ccc(OCCN2CCc3cncnc3C2)cc1`, with -9.96%; and `COC(=O)c1sccc1S(=O)(=O)NCCC(O)c1ccco1` (stereo not drawn), with -5.98%; and `CNC(=O)[C@H]1CC[C@@H]2[C@@H](CCN2CCOCc2ccccc2)O1`, with -109%.
`O=C1NC2(CCN(C(=O)c3ccc(Cl)cc3)CC2)CC1c1ccccc1` (stereo not drawn): the cytotoxicity at 10 µM was -12.2%.
